Activity calls are given as the source filed them. The rule behind the calls is not given here.
Columns and labels:
MCF7 [1] = test: Antiproliferative activity against human MCF7 cells assessed as T/C value at 3.2 x 10^-2 uM incubated for 96 hrs by propidium iodide based 2D monolayer assay; format: functional
MCF7 [2] = test: Antiproliferative activity against human MCF7 cells assessed as T/C value at 3.2 x 10^1 uM incubated for 96 hrs by propidium iodide based 2D monolayer assay; format: functional
MCF7 [3] = test: Antiproliferative activity against human MCF7 cells assessed as T/C value at 1 x 10^-1 uM incubated for 96 hrs by propidium iodide based 2D monolayer assay; format: functional
MCF7 [4] = test: Antiproliferative activity against human MCF7 cells assessed as T/C value at 1 x 10^-2 uM incubated for 96 hrs by propidium iodide based 2D monolayer assay; format: functional
MCF7 [5] = test: Antiproliferative activity against human MCF7 cells assessed as T/C value at 1 x 10^2 uM incubated for 96 hrs by propidium iodide based 2D monolayer assay; format: functional
MCF7 [6] = test: Antiproliferative activity against human MCF7 cells assessed as T/C value at 1 x 10^1 uM incubated for 96 hrs by propidium iodide based 2D monolayer assay; format: functional
MCF7 [7] = test: Antiproliferative activity against human MCF7 cells assessed as reduction in cell growth incubated for 96 hrs by propidium iodide based 2D monolayer assay; format: functional; conditions: MCF7, 96 h
MCF7 [8] = test: Antiproliferative activity against human MCF7 cells assessed as T/C value at 3.2 x 10^-1 uM incubated for 96 hrs by propidium iodide based 2D monolayer assay; format: functional
MCF7 [9] = test: Antiproliferative activity against human MCF7 cells assessed as T/C value at 1 uM incubated for 96 hrs by propidium iodide based 2D monolayer assay; format: functional
Androgen receptor = molecular target: T1, Androgen receptor (Rattus norvegicus, UniProt P15207); test: Antagonist activity at GAL4-DBD fused rat androgen receptor expressed in UAS-bla 293 cells assessed as reduction in R1881-induced activation incubated for 16 hrs followed by fluorescence substrate addition and measured after 2 hrs by beta lactamase reporter gene assay; format: cell-based
T1 sequence (P15207 whole entry): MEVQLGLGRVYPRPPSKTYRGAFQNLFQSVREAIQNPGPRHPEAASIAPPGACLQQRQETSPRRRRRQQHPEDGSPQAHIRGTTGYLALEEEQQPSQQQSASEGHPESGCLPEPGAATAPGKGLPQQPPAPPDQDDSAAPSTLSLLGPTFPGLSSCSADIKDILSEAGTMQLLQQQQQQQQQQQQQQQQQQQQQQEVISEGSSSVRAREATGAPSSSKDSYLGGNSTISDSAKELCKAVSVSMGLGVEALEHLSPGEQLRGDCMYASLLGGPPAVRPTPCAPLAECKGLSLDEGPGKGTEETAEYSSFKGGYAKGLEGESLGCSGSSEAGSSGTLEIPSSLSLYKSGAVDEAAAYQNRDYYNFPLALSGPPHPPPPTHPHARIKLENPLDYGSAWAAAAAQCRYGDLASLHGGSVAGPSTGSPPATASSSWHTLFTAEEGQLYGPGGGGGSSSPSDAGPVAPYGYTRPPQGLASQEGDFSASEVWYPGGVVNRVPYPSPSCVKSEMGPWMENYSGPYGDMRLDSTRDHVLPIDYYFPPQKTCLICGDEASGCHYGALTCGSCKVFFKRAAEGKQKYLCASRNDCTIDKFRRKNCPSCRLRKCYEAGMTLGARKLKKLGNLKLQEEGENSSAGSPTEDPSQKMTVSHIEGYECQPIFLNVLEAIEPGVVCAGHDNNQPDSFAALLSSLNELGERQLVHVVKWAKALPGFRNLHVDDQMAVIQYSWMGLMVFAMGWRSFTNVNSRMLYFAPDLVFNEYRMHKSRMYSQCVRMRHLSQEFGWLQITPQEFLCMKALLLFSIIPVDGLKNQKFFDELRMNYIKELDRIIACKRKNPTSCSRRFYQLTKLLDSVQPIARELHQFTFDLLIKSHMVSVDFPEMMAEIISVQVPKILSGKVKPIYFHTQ

CWR22R [10] = test: Antitumor activity against human 22Rv1 cells xenografted in NMRI mouse assessed as tumor volume quadrupling time at 100 mg/kg, ip administered for 16 days (reference value: 6.2 day); format: functional
Method in brief: (§1)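 Male NMRI nu/nu mice carried hind-flank 22Rv1 implants and were randomised at 80–200 mm³ tumour volume. Compound was given i.p. at 100 mg/kg/day as 16–18 daily doses in 10% EtOH, 10% Cremophor EL, 5% dextrose; vehicle controls were treated likewise. Tumours were measured by two-dimensional caliper twice weekly and reported as relative tumour volume. T/C was taken from group medians; doubling and quadrupling times were derived from tumour volume.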

CWR22R [11] = test: Antitumor activity against human 22Rv1 cells xenografted in NMRI mouse assessed as inhibition of tumor growth by measuring T/C value at 100 mg/kg, ip administered for 16 days and measured on day 14; format: functional; method in brief: as §1
[12] = Toxicity in NMRI mouse xenografted with human 22Rv1 cells assessed as survival rate at 100 mg/kg, ip administered for 16 days and measured on day 40; format: organism-based; conditions: in vivo
Method in brief: (§2)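 Male NMRI nu/nu 22Rv1-xenograft mice were dosed i.p. at 100 mg/kg/day for 16–18 daily doses in 10% EtOH, 10% Cremophor EL, 5% dextrose vehicle. Body weight was recorded to assess tolerance, and adjusted survival and group median body weight loss were reported.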

CWR22R [13] = test: Antitumor activity against human 22Rv1 cells xenografted in NMRI mouse assessed as reduction of tumor volume at 100 mg/kg, ip administered for 16 days and measured on day 10; format: functional, organism-based; method in brief: as §1
[14] = Toxicity in NMRI mouse xenografted with human 22Rv1 cells assessed as body weight loss at 100 mg/kg, ip administered for 16 days and measured on day 40; format: organism-based; conditions: in vivo, 384 h; method in brief: as §2
[15] = Toxicity in ip dosed NMRI nu/nu mouse assessed as maximum tolerated dose; format: organism-based; conditions: in vivo
CWR22R [16] = test: Antitumor activity against human 22Rv1 cells xenografted in NMRI mouse assessed as tumor volume doubling time at 100 mg/kg, ip administered for 16 days (reference value: 2.7 day); format: functional; method in brief: as §1
CWR22R [17] = test: Antitumor activity against human 22Rv1 cells xenografted in NMRI mouse assessed as reduction of tumor volume at 100 mg/kg, ip administered for 16 days and measured on day 20; format: functional, organism-based; method in brief: as §1

Row | Structure (SMILES) | T/C (MCF7 [1]) | T/C (MCF7 [2]) | T/C (MCF7 [3]) | T/C (MCF7 [4]) | T/C (MCF7 [5]) | T/C (MCF7 [6]) | IC50 (MCF7 [7]) | IC70 (MCF7 [7]) | T/C (MCF7 [8]) | T/C (MCF7 [9]) | IC50 (Androgen receptor) | other results
1 | CC(O)(COc1ccc(C(F)(F)C(F)(F)F)cc1)C(=O)Nc1cc(C(F)(F)F)cc(C(F)(F)F)c1 (racemic) | 112% | 3% | 116% | 100% | 3% | 26% | 4.01 µM | 6.15 µM | 118% | 115% |  | 
2 | CC(O)(COc1ccccc1C(F)(F)F)C(=O)Nc1ccc(S(F)(F)(F)(F)F)cc1 (racemic) |  |  |  |  |  |  |  |  |  |  | 1.81 µM | 
3 | CC(O)(CSc1cc(C(F)(F)F)cc(C(F)(F)F)c1)C(=O)Nc1cccc(C(F)(F)C(F)(F)F)c1 (racemic) | 118% | 10% | 111% | 115% | 5% | 36% | 8.52 µM | 10.8 µM | 121% | 119% |  | 
4 | CC(O)(COc1ccc(S(F)(F)(F)(F)F)cc1)C(=O)Nc1cc(C(F)(F)F)cc(C(F)(F)F)c1 (racemic) |  |  |  |  |  |  |  |  |  |  |  | Time (CWR22R [10]): 14.3 days; T/C (CWR22R [11]): 43.9%; survival at 384 h [12]: 100%; Activity (CWR22R [13]): Active; Activity [14]: Non-Toxic; MTD [15]: 100 mg/kg; Time (CWR22R [16]): 6.7 days; Activity (CWR22R [17]): Active
5 | CC(O)(COc1cccc(S(F)(F)(F)(F)F)c1)C(=O)Nc1ccc([N+](=O)[O-])c(C(F)(F)F)c1 (racemic) |  |  |  |  |  |  |  |  |  |  | 0.54 µM | 
